{"source": "ChEMBL document CHEMBL1154191", "about": "“Evaluation of spirocyclic 3-(3-fluoropropyl)-2-benzofurans as sigma1 receptor ligands for neuroimaging with positron emission tomography” (J Med Chem, 2009)", "key": {"Cerebellum [1]": {"system": "Cerebellum", "assay": "Biodistribution in CD1 mouse cerebellum assessed per gram of wet tissue at 400 to 600 kBq, iv after 60 mins post-injection by gamma counting in presence of 1 mg/kg, ip sigma 1/sigma 2 receptor antagonist haloperidol treated before compound addition", "assay_type": "organism-based", "set-up": "dose 1 mg/kg, route intravenous", "settings": "in vivo, 1 h", "in_short": "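Blocking arm in fasted female CD-1 mice (n=5). […] Animals were killed at 60 min post-injection, and organs were weighed and γ-counted as % ID/g wet tissue. Percent change was taken against the 60 min control group, with two-tailed unpaired Student's t test.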"}, "Cerebellum [2]": {"system": "Cerebellum", "assay": "Biodistribution in CD1 mouse cerebellum assessed per gram of wet tissue at 400 to 600 kBq, iv after 30 mins post-injection by gamma counting", "assay_type": "ADME, organism-based", "settings": "in vivo, 0.5 h", "in_short": "(§1)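 Female CD-1 mice (~8-12 weeks, 20-28 g) were fasted 24 h with free water. Conscious mice got 400-600 kBq [¹⁸F] tracer in saline by tail vein. At 5, 30, 60 or 120 min (n=4-5 per time) they were anesthetized, blood and urine sampled, then killed by cervical dislocation. Organs were weighed and γ-counted, giving % ID/g wet tissue.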"}, "Pancreas [3]": {"system": "Pancreas", "assay": "Drug uptake in CD1 mouse pancreas at 400 to 600 kBq, iv after 120 mins post-injection by gamma counting relative to initial uptake", "assay_type": "ADME, organism-based", "settings": "in vivo, 2 h", "in_short": "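Organ % ID/g was measured by γ-counting after tail-vein injection of 400-600 kBq [18F] tracer in saline to fasted female CD-1 mice (n=4-5 per time). The 120 min pi value is expressed relative to the initial (5 min pi) uptake.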"}, "[4]": {"assay": "Biodistribution in CD1 mouse adrenal gland assessed per gram of wet tissue at 400 to 600 kBq, iv after 60 mins post-injection by gamma counting", "assay_type": "ADME, organism-based", "settings": "in vivo, 1 h", "in_short": "as §1"}, "Lung": {"system": "Lung", "assay": "Biodistribution in CD1 mouse lung assessed per gram of wet tissue at 400 to 600 kBq, iv after 5 mins post-injection by gamma counting", "assay_type": "ADME, organism-based", "settings": "in vivo", "in_short": "(§2)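 Female CD-1 mice (~8-12 weeks, 20-28 g), habituated ≥48 h and fasted 24 h with water available. The [18F] tracer (>150 GBq/μmol at end of synthesis) was given in 200 μL saline into the tail vein of conscious animals. At each time point, n=4-5, mice were anaesthetised, blood and urine sampled, then killed by cervical dislocation. Organs were weighed and γ-counted, and values calculated as % ID/g wet tissue.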"}, "Liver [5]": {"system": "Liver", "assay": "Metabolic stability in CD1 mouse liver homogenate assessed as formation of 3-(3-Fluoropropyl)-3H-spiro[[2]benzofuran-1,4'-piperidine], 4-((3-(3-fluoropropyl)-3H-spiro[isobenzofuran-1,4'-piperidine]-1'-yl)methyl)phenol and 1-(1'-benzyl-3H-spiro[isobenzofuran-1,4'-piperidine]-3-yl)-3-fluoropropan-2-ol at 200 to 300 MBq, iv after 45 mins postinjection by radio-HPLC and radio-TLC", "assay_type": "ADME, organism-based", "settings": "in vivo, 0.75 h", "in_short": "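Mice received 200-300 MBq [18F] tracer in 200 μL 0.9% saline via the tail vein, and samples were taken at 45 and 60 min (n=2 per time). Plasma was obtained by centrifugation (2000g, 4 °C, 10 min); brain and liver were homogenised in ice-cold 50 mM TRIS-HCl pH 7.4. Samples were precipitated with ice-cold MeCN and centrifuged (4000g, 4 °C, 15 min), and supernatants were analysed by gradient radio-HPLC and radio-TLC, with HPLC fractions γ-counted.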"}, "Stomach [6]": {"system": "Stomach", "assay": "Biodistribution in CD1 mouse stomach assessed per gram of wet tissue at 400 to 600 kBq, iv after 120 mins post-injection by gamma counting", "assay_type": "ADME, organism-based", "settings": "in vivo, 2 h", "in_short": "as §2"}, "Mus musculus [7]": {"system": "Mus musculus", "assay": "Plasma concentration in CD1 mouse assessed per gram of wet tissue at 400 to 600 kBq, iv after 60 mins post-injection by gamma counting", "assay_type": "ADME, organism-based", "settings": "in vivo, 1 h", "in_short": "(§3)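 Female CD-1 mice (~8-12 weeks, 20-28 g), fasted 24 h with free access to water. 400-600 kBq [18F] tracer in 200 μL saline given by tail vein to conscious mice. At 5, 30, 60 or 120 min pi (n=4-5 per time) mice anaesthetised, blood taken, then euthanised. Samples weighed, γ-counted, %ID/g wet tissue calculated.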"}, "Muscle tissue": {"system": "Muscle tissue", "assay": "Biodistribution in CD1 mouse muscle assessed per gram of wet tissue at 400 to 600 kBq, iv after 5 mins post-injection by gamma counting", "assay_type": "ADME, organism-based", "settings": "in vivo", "in_short": "as §2"}, "Cerebellum [8]": {"system": "Cerebellum", "assay": "Biodistribution in CD1 mouse cerebellum assessed per gram of wet tissue at 400 to 600 kBq, iv after 5 mins post-injection by gamma counting", "assay_type": "ADME, organism-based", "settings": "in vivo", "in_short": "as §1"}, "[9]": {"assay": "Biodistribution in CD1 mouse adrenal gland assessed per gram of wet tissue at 400 to 600 kBq, iv after 120 mins post-injection by gamma counting", "assay_type": "ADME, organism-based", "settings": "in vivo, 2 h", "in_short": "as §1"}, "Stomach [10]": {"system": "Stomach", "assay": "Biodistribution in CD1 mouse stomach assessed per gram of wet tissue at 400 to 600 kBq, iv after 60 mins post-injection by gamma counting in presence of 1 mg/kg, ip sigma 1/sigma 2 receptor antagonist haloperidol treated before compound addition", "assay_type": "organism-based", "set-up": "route intravenous", "settings": "in vivo, 1 h", "in_short": "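They were killed at 60 min pi, and organs were weighed and γ-counted as % ID/g wet tissue. Comparison with controls used Student's t test (independent, two-tailed).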"}, "Mus musculus [11]": {"system": "Mus musculus", "assay": "Plasma concentration in CD1 mouse assessed per gram of wet tissue at 400 to 600 kBq, iv after 120 mins post-injection by gamma counting", "assay_type": "ADME, organism-based", "settings": "in vivo, 2 h", "in_short": "as §3"}, "Liver [12]": {"system": "Liver", "assay": "Biodistribution in CD1 mouse liver assessed per gram of wet tissue at 400 to 600 kBq, iv after 120 mins post-injection by gamma counting", "assay_type": "ADME, organism-based", "settings": "in vivo, 2 h", "in_short": "as §1"}, "Pancreas [13]": {"system": "Pancreas", "assay": "Biodistribution in CD1 mouse pancreas assessed per gram of wet tissue at 400 to 600 kBq, iv after 30 mins post-injection by gamma counting", "assay_type": "ADME, organism-based", "settings": "in vivo, 0.5 h", "in_short": "as §2"}, "Heart [14]": {"system": "Heart", "assay": "Biodistribution in CD1 mouse heart assessed per gram of wet tissue at 400 to 600 kBq, iv after 60 mins post-injection by gamma counting", "assay_type": "ADME, organism-based", "settings": "in vivo, 1 h", "in_short": "as §1"}, "Femur": {"system": "Femur", "assay": "Biodistribution in CD1 mouse femur assessed per gram of wet tissue at 400 to 600 kBq, iv after 120 mins post-injection by gamma counting", "assay_type": "ADME, organism-based", "settings": "in vivo, 2 h", "in_short": "as §1"}, "Stomach [15]": {"system": "Stomach", "assay": "Biodistribution in CD1 mouse stomach assessed per gram of wet tissue at 400 to 600 kBq, iv after 60 mins post-injection by gamma counting", "assay_type": "ADME, organism-based", "settings": "in vivo, 1 h", "in_short": "as §2"}, "Blood": {"system": "Blood", "assay": "Biodistribution in CD1 mouse blood assessed per gram of wet tissue at 400 to 600 kBq, iv after 5 mins post-injection by gamma counting", "assay_type": "ADME, organism-based", "settings": "in vivo", "in_short": "as §1"}, "Kidney": {"system": "Kidney", "assay": "Biodistribution in CD1 mouse kidney assessed per gram of wet tissue at 400 to 600 kBq, iv after 5 mins post-injection by gamma counting", "assay_type": "ADME, organism-based", "settings": "in vivo", "in_short": "as §1"}, "[16]": {"assay": "Biodistribution in CD1 mouse gonad assessed per gram of wet tissue at 400 to 600 kBq, iv after 120 mins post-injection by gamma counting", "assay_type": "ADME, organism-based", "settings": "in vivo, 2 h", "in_short": "as §1"}, "Heart [17]": {"system": "Heart", "assay": "Biodistribution in CD1 mouse heart assessed per gram of wet tissue at 400 to 600 kBq, iv after 5 mins post-injection by gamma counting", "assay_type": "ADME, organism-based", "settings": "in vivo", "in_short": "as §1"}, "[18]": {"assay": "Biodistribution in CD1 mouse adrenal gland assessed per gram of wet tissue at 400 to 600 kBq, iv after 30 mins post-injection by gamma counting", "assay_type": "ADME, organism-based", "settings": "in vivo, 0.5 h", "in_short": "as §1"}, "[19]": {"assay": "Biodistribution in CD1 mouse gonad assessed per gram of wet tissue at 400 to 600 kBq, iv after 60 mins post-injection by gamma counting", "assay_type": "ADME, organism-based", "settings": "in vivo, 1 h", "in_short": "as §1"}, "[20]": {"assay": "N-octanol-phosphate buffer distribution coefficient, log D in three buffered solution by shake flask method", "assay_type": "physicochemical", "in_short": "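[18F]-labelled tracer partitioned between n-octanol and Sorensen's phosphate buffer (50 mM, pH 7.2), Dulbecco's PBS (pH 7.2) or TRIS-HCl (30 mM, pH 7.2). Conventional shake-flask method, multiple distribution in duplicates, n = 50 in total.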"}}}
{"smiles": "[18F]CCCC1OC2(CCN(Cc3ccccc3)CC2)c2ccccc21", "note": "(stereo not given)", "values": [{"measurement": "Drug uptake", "setting": "Cerebellum [1]", "result": 0.63, "unit": "%ID"}, {"measurement": "Drug uptake", "setting": "Cerebellum [2]", "result": 3.71, "unit": "%ID"}, {"measurement": "Drug uptake", "setting": "Pancreas [3]", "result": "> 70", "unit": "%"}, {"measurement": "Drug uptake", "setting": "[4]", "result": 7.78, "unit": "%ID"}, {"measurement": "Drug uptake", "setting": "Lung", "result": 16.2, "unit": "%ID"}, {"measurement": "Activity", "setting": "Liver [5]", "result": 45, "unit": "%"}, {"measurement": "Drug uptake", "setting": "Stomach [6]", "result": 3.12, "unit": "%ID"}, {"measurement": "Drug uptake", "setting": "Mus musculus [7]", "result": 0.52, "unit": "%ID"}, {"measurement": "Drug uptake", "setting": "Muscle tissue", "result": 2.18, "unit": "%ID"}, {"measurement": "Drug uptake", "setting": "Cerebellum [8]", "result": 4.62, "unit": "%ID"}, {"measurement": "Drug uptake", "setting": "[9]", "result": 5.86, "unit": "%ID"}, {"measurement": "Drug uptake", "setting": "Stomach [10]", "result": 5.88, "unit": "%ID"}, {"measurement": "Drug uptake", "setting": "Mus musculus [11]", "result": 0.44, "unit": "%ID"}, {"measurement": "Drug uptake", "setting": "Liver [12]", "result": 2.93, "unit": "%ID"}, {"measurement": "Drug uptake", "setting": "Pancreas [13]", "result": 12.8, "unit": "%ID"}, {"measurement": "Drug uptake", "setting": "Heart [14]", "result": 2.46, "unit": "%ID"}, {"measurement": "Drug uptake", "setting": "Femur", "result": 6.64, "unit": "%ID"}, {"measurement": "Drug uptake", "setting": "Stomach [15]", "result": 3.17, "unit": "%ID"}, {"measurement": "Drug uptake", "setting": "Blood", "result": 1.44, "unit": "%ID"}, {"measurement": "Drug uptake", "setting": "Kidney", "result": 12.1, "unit": "%ID"}, {"measurement": "Drug uptake", "setting": "[16]", "result": 4.16, "unit": "%ID"}, {"measurement": "Drug uptake", "setting": "Heart [17]", "result": 6.52, "unit": "%ID"}, {"measurement": "Drug uptake", "setting": "[18]", "result": 7.63, "unit": "%ID"}, {"measurement": "Drug uptake", "setting": "[19]", "result": 4.22, "unit": "%ID"}, {"measurement": "logD", "setting": "[20]", "result": 3.03}]}
